Test results from ChEMBL document CHEMBL3792365, “Dioxol and dihydrodioxin analogs of 2- and 3-phenylacetonitriles as potent anti-cancer agents with nanomolar activity against a variety of human cancer cells” (2016).

Tests used:
Assay type in all cases: functional
[1] = Growth inhibition of human SNB75 cells at 10 uM after 48 hrs by sulforhodamine B assay; details: SNB-75, 48 h, values are per cent of control
[2] = tested on: Malme-3M; test: Growth inhibition of human MALME-3M cells at 10 uM after 48 hrs by sulforhodamine B assay; details: values are per cent of control
[3] = Growth inhibition of human UACC257 cells at 10 uM after 48 hrs by sulforhodamine B assay; details: UACC-257, 48 h, values are per cent of control
[4] = Growth inhibition of human OVCAR5 cells at 10 uM after 48 hrs by sulforhodamine B assay; details: OVCAR-5, 48 h, values are per cent of control
[5] = Growth inhibition of human SKOV3 cells at 10 uM after 48 hrs by sulforhodamine B assay; details: SK-OV-3, 48 h, values are per cent of control
[6] = tested on: A498; test: Growth inhibition of human A498 cells at 10 uM after 48 hrs by sulforhodamine B assay; details: A498, 48 h, values are per cent of control
[7] = Growth inhibition of human UO31 cells at 10 uM after 48 hrs by sulforhodamine B assay; details: UO-31, 48 h, values are per cent of control
[8] = Growth inhibition of human PC3 cells at 10 uM after 48 hrs by sulforhodamine B assay; details: PC-3, 48 h, values are per cent of control
[9] = tested on: MCF7; test: Growth inhibition of human MCF7 cells at 10 uM after 48 hrs by sulforhodamine B assay; details: MCF7, 48 h, values are per cent of control
[10] = tested on: MDA-MB-231; test: Growth inhibition of human MDA-MB-231 cells at 10 uM after 48 hrs by sulforhodamine B assay; details: MDA-MB-231, 48 h, values are per cent of control
[11] = tested on: CCRF-CEM; test: Growth inhibition of human CCRF-CEM cells after 48 hrs by sulforhodamine B assay
In short: (§1)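 Five-dose testing against a 60-line human tumor cell panel. GI50 is the drug concentration giving a 50% reduction in net protein increase relative to untreated control cells.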

[12] = Growth inhibition of human MOLT4 cells after 48 hrs by sulforhodamine B assay; details: MOLT-4, 48 h
In short: (§2)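 Five-dose concentration series run across a panel of 60 human tumour cell lines. GI50 is taken as the drug concentration giving a 50% reduction in net protein increase relative to untreated control cells.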

[13] = Growth inhibition of human RPMI8226 cells after 48 hrs by sulforhodamine B assay; details: RPMI-8226, 48 h; in short: as §2
[14] = tested on: SR; test: Growth inhibition of human SR cells after 48 hrs by sulforhodamine B assay; in short: as §2
[15] = tested on: A549; test: Growth inhibition of human A549/ATCC cells after 48 hrs by sulforhodamine B assay; details: A549, 48 h; in short: as §1
[16] = Growth inhibition of human HOP62 cells after 48 hrs by sulforhodamine B assay; details: HOP-62, 48 h; in short: as §1
[17] = Growth inhibition of human HOP92 cells after 48 hrs by sulforhodamine B assay; details: HOP-92, 48 h; in short: as §1
[18] = tested on: NCI-H23; test: Growth inhibition of human NCI-H23 cells after 48 hrs by sulforhodamine B assay; details: NCI-H23, 48 h; in short: as §2
[19] = Growth inhibition of human COLO205 cells after 48 hrs by sulforhodamine B assay; details: COLO 205, 48 h; in short: as §1
[20] = Growth inhibition of human HCC2998 cells after 48 hrs by sulforhodamine B assay; details: HCC 2998, 48 h; in short: as §1
[21] = Growth inhibition of human HCT116 cells after 48 hrs by sulforhodamine B assay; details: HCT-116, 48 h; in short: as §1
[22] = Growth inhibition of human HCT15 cells after 48 hrs by sulforhodamine B assay; details: HCT-15, 48 h; in short: as §1
[23] = Growth inhibition of human SW620 cells after 48 hrs by sulforhodamine B assay; details: SW-620, 48 h; in short: as §2
[24] = Growth inhibition of human SNB19 cells after 48 hrs by sulforhodamine B assay; details: SNB-19, 48 h; in short: as §2
[25] = tested on: U-251; test: Growth inhibition of human U251 cells after 48 hrs by sulforhodamine B assay; details: U-251, 48 h; in short: as §2
[26] = tested on: M14; test: Growth inhibition of human M14 cells after 48 hrs by sulforhodamine B assay; details: M14, 48 h; in short: as §1
[27] = tested on: MDA-MB-435; test: Growth inhibition of human MDA-MB-435 cells after 48 hrs by sulforhodamine B assay; details: MDA-MB-435, 48 h; in short: as §1
[28] = tested on: SK-MEL-5; test: Growth inhibition of human SK-MEL-5 cells after 48 hrs by sulforhodamine B assay; details: SK-MEL-5, 48 h; in short: as §2
[29] = Growth inhibition of human UACC62 cells after 48 hrs by sulforhodamine B assay; details: UACC-62, 48 h
In short: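 Five-dose testing across the 60-line human tumour cell panel. GI50 is the drug concentration that gives a 50% reduction in net protein increase relative to control cells.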

[30] = Growth inhibition of human SKOV3 cells after 48 hrs by sulforhodamine B assay; details: SK-OV-3, 48 h; in short: as §2
[31] = tested on: ACHN; test: Growth inhibition of human ACHN cells after 48 hrs by sulforhodamine B assay; in short: as §1
[32] = tested on: CCRF-CEM; test: Growth inhibition of human CCRF-CEM cells at 10 uM after 48 hrs by sulforhodamine B assay; details: values are per cent of control
[33] = Growth inhibition of human HL-60(TB) cells at 10 uM after 48 hrs by sulforhodamine B assay; details: HL-60, 48 h, values are per cent of control
[34] = tested on: K562; test: Growth inhibition of human K562 cells at 10 uM after 48 hrs by sulforhodamine B assay; details: K562, 48 h, values are per cent of control
[35] = Growth inhibition of human MOLT4 cells at 10 uM after 48 hrs by sulforhodamine B assay; details: MOLT-4, 48 h, values are per cent of control
[36] = Growth inhibition of human RPMI8226 cells at 10 uM after 48 hrs by sulforhodamine B assay; details: RPMI-8226, 48 h, values are per cent of control
[37] = Growth inhibition of human HOP92 cells at 10 uM after 48 hrs by sulforhodamine B assay; details: HOP-92, 48 h, values are per cent of control
[38] = tested on: HT-29; test: Growth inhibition of human HT-29 cells at 10 uM after 48 hrs by sulforhodamine B assay; details: HT-29, 48 h, values are per cent of control
[39] = tested on: KM12; test: Growth inhibition of human KM12 cells at 10 uM after 48 hrs by sulforhodamine B assay; details: KM12, 48 h, values are per cent of control
[40] = Growth inhibition of human PC3 cells after 48 hrs by sulforhodamine B assay; details: PC-3, 48 h; in short: as §2
[41] = tested on: MDA-MB-231; test: Growth inhibition of human MDA-MB-231 cells after 48 hrs by sulforhodamine B assay; details: MDA-MB-231, 48 h; in short: as §1
[42] = Growth inhibition of human Hs 578T cells after 48 hrs by sulforhodamine B assay; in short: as §1
[43] = tested on: MDA-MB-468; test: Growth inhibition of human MDA-MB-468 cells after 48 hrs by sulforhodamine B assay; details: MDA-MB-468, 48 h; in short: as §1

COc1ccc(/C(C#N)=C/c2ccc3c(c2)OCCO3)cc1
growth, % of control at 10 µM [1]: 61.1% | growth, % of control at 10 µM [2]: 64.6% | growth, % of control at 10 µM [3]: 76.7% | growth, % of control at 10 µM [4]: 88% | growth, % of control at 10 µM [5]: 81% | growth, % of control at 10 µM [6]: 70.9% | growth, % of control at 10 µM [7]: 73.2% | growth, % of control at 10 µM [8]: 70.9% | growth, % of control at 10 µM [9]: 24.4% | growth, % of control at 10 µM [10]: 68.4% | GI50 [11]: > 100 µM | GI50 [12]: > 100 µM | GI50 [13]: > 100 µM | GI50 [14]: 2.76 µM | GI50 [15]: 21.7 µM | GI50 [16]: > 100 µM | GI50 [17]: > 100 µM | GI50 [18]: > 100 µM | GI50 [19]: > 100 µM | GI50 [20]: 7.78 µM | GI50 [21]: 6.33 µM | GI50 [22]: 2.1 µM | GI50 [23]: 3.93 µM | GI50 [24]: > 100 µM | GI50 [25]: > 100 µM | GI50 [26]: 3.87 µM | GI50 [27]: 0.51 µM | GI50 [28]: 3.54 µM | GI50 [29]: 8.68 µM | GI50 [30]: > 100 µM | GI50 [31]: > 100 µM | growth, % of control at 10 µM [32]: 58.7% | growth, % of control at 10 µM [33]: 38% | growth, % of control at 10 µM [34]: 18.7% | growth, % of control at 10 µM [35]: 32.2% | growth, % of control at 10 µM [36]: 80.8% | growth, % of control at 10 µM [37]: 89% | growth, % of control at 10 µM [38]: 21.8% | growth, % of control at 10 µM [39]: 27.8% | GI50 [40]: > 100 µM | GI50 [41]: 69.3 µM | GI50 [42]: > 100 µM | GI50 [43]: 4.29 µM

COc1ccc(/C(C#N)=C/c2ccc3c(c2)OCCO3)cc1OC
growth, % of control at 10 µM [1]: 2.2% | growth, % of control at 10 µM [2]: 51.8% | growth, % of control at 10 µM [3]: 66.7% | growth, % of control at 10 µM [4]: 73.5% | growth, % of control at 10 µM [5]: 20% | growth, % of control at 10 µM [6]: -4.1% | growth, % of control at 10 µM [7]: 41.8% | growth, % of control at 10 µM [8]: 21.3% | growth, % of control at 10 µM [9]: 20.1% | growth, % of control at 10 µM [10]: 63% | GI50 [11]: 3.76 µM | GI50 [12]: 8.85 µM | GI50 [13]: 4.81 µM | GI50 [14]: 0.93 µM | GI50 [15]: 4.12 µM | GI50 [16]: 2.98 µM | GI50 [17]: 9.64 µM | GI50 [18]: 6.61 µM | GI50 [19]: 2.77 µM | GI50 [20]: 8.85 µM | GI50 [21]: 2.71 µM | GI50 [22]: 0.73 µM | GI50 [23]: 1.04 µM | GI50 [24]: 4.08 µM | GI50 [25]: 3.97 µM | GI50 [26]: 1.63 µM | GI50 [27]: 0.26 µM | GI50 [28]: 0.84 µM | GI50 [29]: 1.04 µM | GI50 [30]: 3.24 µM | GI50 [31]: 7.61 µM | growth, % of control at 10 µM [32]: 6.4% | growth, % of control at 10 µM [33]: -15.7% | growth, % of control at 10 µM [34]: 11.6% | growth, % of control at 10 µM [35]: 19.6% | growth, % of control at 10 µM [36]: 57.1% | growth, % of control at 10 µM [37]: 39.3% | growth, % of control at 10 µM [38]: 6.6% | growth, % of control at 10 µM [39]: 30.6% | GI50 [40]: 4.57 µM | GI50 [41]: 4.69 µM | GI50 [42]: 5.56 µM | GI50 [43]: 1.11 µM
